ChEMBL document CHEMBL1130279 (J Med Chem, 1997)

Legend:
[1] = biological target: T1, Sodium-dependent dopamine transporter (Rattus norvegicus, UniProt P23977); assay: Displacement of [3H]WIN-35428 from dopamine transporter in rat caudate putamen tissue; format: tissue-based
In short: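 Compounds were tested as oxalate salts unless noted; some were hydrochloride or fumarate. Values are mean ± SEM of three experiments, each run in triplicate.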

[2] = species: Rattus norvegicus; assay: Compound was evaluated for its ability to inhibit uptake of [3H]-dopamine into rat caudate putamen tissue; format: functional
[3] = biological target: T1, Sodium-dependent dopamine transporter; assay: Compound was evaluated for its ability to displace [3H]WIN-35428 from dopamine transporter in rat caudate putamen tissue; format: tissue-based
[4] = Rattus norvegicus, Caudate-putamen

T1 sequence (P23977 whole entry): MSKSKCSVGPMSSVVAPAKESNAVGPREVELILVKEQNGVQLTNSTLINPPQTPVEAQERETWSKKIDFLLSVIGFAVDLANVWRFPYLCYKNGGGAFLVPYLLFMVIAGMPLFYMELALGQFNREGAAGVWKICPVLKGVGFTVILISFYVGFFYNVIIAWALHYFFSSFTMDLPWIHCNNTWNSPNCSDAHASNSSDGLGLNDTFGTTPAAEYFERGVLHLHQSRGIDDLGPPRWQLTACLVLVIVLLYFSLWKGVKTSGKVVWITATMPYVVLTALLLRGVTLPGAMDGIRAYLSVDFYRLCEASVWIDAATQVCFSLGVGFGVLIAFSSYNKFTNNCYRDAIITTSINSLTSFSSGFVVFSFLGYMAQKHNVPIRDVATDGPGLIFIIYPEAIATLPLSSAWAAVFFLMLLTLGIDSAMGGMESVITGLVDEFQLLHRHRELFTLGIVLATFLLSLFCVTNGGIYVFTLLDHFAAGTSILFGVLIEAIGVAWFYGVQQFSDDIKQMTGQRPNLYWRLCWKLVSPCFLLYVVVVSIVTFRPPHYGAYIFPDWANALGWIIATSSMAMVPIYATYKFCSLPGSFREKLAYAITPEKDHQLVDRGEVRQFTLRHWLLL

| SMILES | Ki [1] [µM] | further results |
| --- | --- | --- |
| COC(=O)C[C@@H]1C2C[C@H](C)C(C[C@@H]1Cc1ccccc1)N2C (stereo partly specified) | 0.211 |  |
| COC(=O)CC1C(Cc2ccccc2)CC2CCC1N2C (stereo unspecified) | 0.033 | IC50 [2]: 0.161 µM |
| COC(=O)[C@@H]1C2CC[C@H](C[C@@H]1c1ccccc1)N2C |  | IC50 [3]: 0.314 µM; IC50 [2, 4]: 0.373 µM |
| COC(=O)C[C@H]1C2C[C@@H](Cc3ccccc3)C(C[C@@H]1Cc1ccccc1)N2C (stereo partly specified) | 7.59 |  |
| COC(=O)C[C@@H]1C2C[C@@H](Cc3ccccc3)C(C[C@@H]1Cc1ccccc1)N2C (stereo partly specified) | 3.08 |  |
| COC(=O)C[C@@H]1C2CCC(C[C@@H]1Cc1ccccc1)N2C (stereo partly specified) |  | IC50 [2, 4]: 0.094 µM |
| COC(=O)CC1=C(Cc2ccccc2)CC2C(Cc3ccccc3)CC1N2C (stereo unspecified) | 4.83 |  |
| COC(=O)CC1C(Cc2ccccc2)CC2C(Cc3ccccc3)CC1N2C (stereo unspecified) | 3.08 |  |
| COC(=O)CC1C(Cc2ccccc2)CC2CCC1N2C (single isomer, unassigned; (+)) | 0.06 | IC50 [2]: 0.208 µM |
| CC[C@@H]1CC2[C@@H](CC(=O)OC)[C@@H](Cc3ccccc3)CC1N2C (stereo in doubt; 19c) | 0.307 |  |
| CCCC[C@@H]1CC2[C@@H](CC(=O)OC)[C@@H](Cc3ccccc3)CC1N2C (stereo in doubt; 19e) | 8.58 |  |
| COC(=O)CC1C(Cc2ccccc2)CC2CCC1N2C (stereo in doubt; 20a) |  | IC50 [2]: 0.457 µM |
| CC[C@@H]1CC2[C@@H](CC(=O)OC)[C@@H](Cc3ccccc3)CC1N2C (stereo in doubt; 20c) | 1.15 |  |
| CCC[C@H]1CC2[C@@H](CC(=O)OC)[C@@H](Cc3ccccc3)CC1N2C (stereo in doubt; 20d) | 7.24 |  |
| CCCC[C@@H]1CC2[C@@H](CC(=O)OC)[C@@H](Cc3ccccc3)CC1N2C (stereo in doubt; 20e) | 19.7 |  |
| COC(=O)C[C@H]1C2C[C@@H](C)C(C[C@@H]1Cc1ccccc1)N2C (stereo in doubt; 21b) | 0.057 | IC50 [2]: 0.107 µM |
| CCC1CC2C(CC(=O)OC)C(Cc3ccccc3)CC1N2C (stereo in doubt; 21c) | 3.11 |  |
| CCCC1CC2C(CC(=O)OC)C(Cc3ccccc3)CC1N2C (stereo in doubt; 21d) | 5.85 |  |
| COC(=O)C[C@H]1C2C[C@@H](C)C(C[C@@H]1Cc1ccccc1)N2C (stereo in doubt; 22b) | 0.294 | IC50 [2]: 0.532 µM |
| CCC1CC2C(CC(=O)OC)C(Cc3ccccc3)CC1N2C (stereo in doubt; 22c) | 6.21 |  |
| CCCC1CC2C(CC(=O)OC)C(Cc3ccccc3)CC1N2C (stereo in doubt; 22d) | 57.3 |  |
